Compound activity: PubChem, Johns Hopkins Ion Channel Center
Most compounds without a hit are left out; they make up all but 3.5% or so of the library.
RGS4 block: human RGS4 inhibition | hit rate 0.45% among 310,000 | HEK293 M3R/RGS4 inducible, Fluo-4 calcium flux; hits give high values; triggered by carbachol at its EC20 | B-score at 10 µM | P49798;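 active means B-score, a plate-corrected calcium signal, over three deviations above library mean, with baseline fluorescence within five deviations of library mean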;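 further: RGS4 expression induced by doxycycline in cells with stable M3 receptor; B-score is computed from the integrated fluorescence ratio over baseline after carbachol; higher B-score means a larger calcium signal and so more RGS4 inhibition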
Target sequence (P49798 whole entry, looked up): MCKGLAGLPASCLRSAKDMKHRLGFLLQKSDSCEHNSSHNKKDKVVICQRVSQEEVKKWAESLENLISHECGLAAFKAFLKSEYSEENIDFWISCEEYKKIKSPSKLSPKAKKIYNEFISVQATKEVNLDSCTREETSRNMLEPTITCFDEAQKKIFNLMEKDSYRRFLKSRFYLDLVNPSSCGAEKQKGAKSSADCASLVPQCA
MrgX1 antag: antagonists of human MrgX1 receptor; hit rate 1.3% among 310,000; AID 588676; B-score at 10 µM; MRGX1-HEK293 calcium flux, Fluo-4, BAM8-22 antagonism; hits give low values;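 active means calcium-response B-score plate-corrected more than 3 library SD below zero, starting fluorescence within 5 deviations, no agonist response on first addition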;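 further: peak minus trough fluorescence over baseline after final BAM8-22 challenge near maximal dose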
MrgX1 allo act: allosterically activates human MrgX1 receptor signaling; AID 588675; MrgX1-HEK293, Fluo-4 calcium flux, FDSS; hits give high values; hit rate 0.63% among 310,000; B-score at 10 µM;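 active means plate-corrected calcium response at least 3 library SD above typical, normal starting fluorescence, not activating the receptor alone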;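 further: compound read alongside a low EC10 to EC30 dose of BAM8-22 agonist; peak minus trough fluorescence over baseline measured at the second addition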
RGS4 act: RGS4 potentiation or activation; HEK293 M3R/inducible RGS4, carbachol calcium flux Fluo4; hits give low values; B-score at 10 µM; hit rate 0.92% among 310,000; AID 463111;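 active means B-score of the integrated calcium signal more than 4 SD below the library mean, with starting fluorescence not abnormally high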;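 further: negative B-score means reduced calcium response which marks RGS4 activation or potentiation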
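System – HEK293 FlpIn-TREx cells, stable M3R, doxycycline-inducible RGS4 · Reagent – ECmax carbachol challenge · Times – compound preincubation 20 min at room temperature before agonist · Technique – Fluo4 fluorescence kinetic imaging of calcium · Measure – B score of integrated Fluo4 ratio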
MrgX1 ag: activates human MrgX1 receptor signaling; Q96LB2; MrgX1-HEK293 cells, Fluo-4 calcium fluorescence, agonist mode; hits give high values; B-score at 10 µM; hit rate 0.44% among 310,000; AID 588627;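 active means calcium response B-score plate-corrected fluorescence ratio at least 3 library SD, with starting fluorescence B-score inside 5 SD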
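Test system: HEK293 cells stably expressing human MrgX1 receptor; amount: 15,000 cells per well; doses: compound delivered in addition one of three; times: overnight plating before 1 h dye loading; detection: Fluo-4 NW calcium-flux fluorescence, kinetic read; read-out basis: B-scored fluorescence response ratio; controls: positive and negative controls per plate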
MrgX1 antag conf: confirmation of human MrgX1 receptor antagonists; MrgX1-HEK293, BAM8-22 calcium flux, Fluo-4; hits give low values; remaining BAM8-22 calcium response % of control (hits give low values), % at 10 µM; shares compounds with MrgX1 antag; AID 602420; hit rate 19% among 2,300;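 active means remaining agonist calcium response no higher than 100% minus 3 SD of agonist-only control wells, with starting fluorescence near control levels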;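 further: agonist BAM8-22 given at a near maximal EC90 to ECmax level; peak minus minimum fluorescence divided by baseline after agonist addition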
HEK293 Ca flux: activity in parental HEK293 cells lacking MrgX1 | shares compounds with MrgX1 antag | fluorescence ratio F(max-min)/F0 at 10 µM | hit rate 2% among 4,000 | Fluo-4 calcium fluorescence, FDSS;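 active means duplicate-averaged calcium fluorescence ratio at least three times the standard deviation of buffer wells, a nonspecific response in parental cells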
HEK293 Ca counter: counter-screen for MrgX1 allosteric activators: effect in parental HEK293 cells; shares compounds with MrgX1 antag; parental HEK293 calcium flux, Fluo-4 fluorescence ratio; hits give high values; fluorescence ratio F(max-min)/F0 at 10 µM; hit rate 0.4% among 4,000;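 active means calcium fluorescence ratio, averaged over duplicates, at least 3 SD of the buffer-well ratio, meaning a nonspecific response in receptor-free cells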;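 further: untransfected parental HEK293 lacking MrgX1 used as counterscreen for MrgX1 allosteric activators; fluorescence change taken during the second addition on a kinetic imager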
HEK293 Ca cntr2: counter-screen for MrgX1 activators: effect in parental HEK293 cells | Fluo-4 calcium fluorescence (FDSS); hits give high values | shares compounds with MrgX1 antag | hit rate 8.7% among 4,000 | fluorescence ratio F(max-min)/F0 at 10 µM;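 active means calcium fluorescence ratio at least three times the spread of buffer wells, meaning a non-specific response in parental cells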
Each line names hits and unclear results; the compound was inactive in the other large screens (follow-up assays come after a bar, where shown).

Fc1ccccc1CNC1CN2CCC1CC2 (stereo unspecified)	none
ClCCN1CCN(c2ccnc3cc(Cl)ccc23)CC1	MrgX1 antag -17 | MrgX1 antag conf 12% | HEK293 Ca flux inactive | HEK293 Ca counter inactive | HEK293 Ca cntr2 inactive
NC1=C([N+](=O)[O-])C(c2ccc3c(c2)OCO3)c2c(c3ccccc3oc2=O)O1 (stereo unspecified)	none
COc1ccccc1CN1CCN(Cc2ccc(Cl)cc2)CC1	MrgX1 antag -5.3 | MrgX1 antag conf inactive | HEK293 Ca flux inactive | HEK293 Ca counter inactive | HEK293 Ca cntr2 inactive
CCc1cc2c(s1)N(CC(=O)OC)C(=O)CN=C2c1ccccc1OC	none
Ic1ccccc1CN[C@@H]1C2CCN(CC2)[C@@H]1C(c1ccccc1)c1ccccc1	MrgX1 antag -15 (no result: RGS4 block, RGS4 act) | MrgX1 antag conf 5.6% | HEK293 Ca flux inactive | HEK293 Ca counter inactive | HEK293 Ca cntr2 inactive
CCOC(=O)C(=CNc1ccc(C(O)(C(=O)OCC)C(F)(F)F)cc1C)C(=O)OCC (stereo unspecified)	none
CCOC(=O)C1=C(N)OC2=C(C(=O)CCC2)C12C(=O)N(CC(N)=O)c1ccccc12 (stereo unspecified)	none
CC(C)Nc1ccc(Nc2ccccc2)cc1	MrgX1 antag -5.1 (no result: RGS4 block, RGS4 act) | MrgX1 antag conf inactive | HEK293 Ca flux inactive | HEK293 Ca counter inactive | HEK293 Ca cntr2 inactive
C=CCN1C(=O)NC(=O)C(Cc2ccc(OC)c(OC)c2)C1=O (stereo unspecified)	MrgX1 antag -4.8 | MrgX1 antag conf inactive | HEK293 Ca flux inactive | HEK293 Ca counter inactive | HEK293 Ca cntr2 inactive
CCOc1cc2c(cc1OCC)-n1cccc1C(c1ccc(OC(F)F)cc1)NC2 (stereo unspecified)	MrgX1 antag -9.98 | MrgX1 antag conf 42.5% | HEK293 Ca flux inactive | HEK293 Ca counter inactive | HEK293 Ca cntr2 inactive
CC1C(c2cccs2)=[N+]([O-])C(C)(C(=O)c2ccc(F)cc2)N1O (stereo unspecified)	none
CCCN1CCC[C@@H](c2cccc(O)c2)C1	MrgX1 antag -5.6 (no result: RGS4 block, RGS4 act) | MrgX1 antag conf 80% | HEK293 Ca flux inactive | HEK293 Ca counter inactive | HEK293 Ca cntr2 inactive
COC(=O)C1=C(c2cc3ccccc3s2)C[C@@H]2CC[C@H]1N2C(=O)NC1CCCCC1	none
CCC(=NCCCn1ccnc1)c1c(O)n(-c2ccc(OC)cc2)c(=O)[nH]c1=O	none
Cc1cc(Oc2ccc(C(F)(F)F)cc2[N+](=O)[O-])c2c3c(c(=O)oc2c1)CCC3	none
